In PubChem BioAssay AID463147 (The Scripps Research Institute Molecular Screening Center, 2010):
Calls of active or inactive are those of the source.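 The calls were made as follows: active = fold change below 0.7, the computed hit cutoff; inactive = the rest.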

Target: Nuclear receptor ROR-gamma (Homo sapiens) (UniProt P51449)
Assay: RORG inhibitors in reporter cells, late-stage follow-up, selectivity assay for RORA inverse agonist project, cell-based, luminescence, single concentration, HEK293T GAL4-RORg (AID 463147)
Settings: HEK293T GAL4-RORg LBD luciferase reporter, 18-24 h; at 10 µM; active compounds read low
In short: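 Assay system: transfected HEK293T, GAL4-RORγ LBD and UAS-luciferase reporter; Measured by: luciferase luminescence from UAS reporter; Times: 20 h compound treatment; Compound: single nominal concentration of 10 µM per compound; Benchmarks: DMSO wells as reference; Repeats: six replicates per compound.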

Nuclear receptor ROR-gamma (Homo sapiens), sequence (P51449 whole entry, looked up, the tested form may be a part): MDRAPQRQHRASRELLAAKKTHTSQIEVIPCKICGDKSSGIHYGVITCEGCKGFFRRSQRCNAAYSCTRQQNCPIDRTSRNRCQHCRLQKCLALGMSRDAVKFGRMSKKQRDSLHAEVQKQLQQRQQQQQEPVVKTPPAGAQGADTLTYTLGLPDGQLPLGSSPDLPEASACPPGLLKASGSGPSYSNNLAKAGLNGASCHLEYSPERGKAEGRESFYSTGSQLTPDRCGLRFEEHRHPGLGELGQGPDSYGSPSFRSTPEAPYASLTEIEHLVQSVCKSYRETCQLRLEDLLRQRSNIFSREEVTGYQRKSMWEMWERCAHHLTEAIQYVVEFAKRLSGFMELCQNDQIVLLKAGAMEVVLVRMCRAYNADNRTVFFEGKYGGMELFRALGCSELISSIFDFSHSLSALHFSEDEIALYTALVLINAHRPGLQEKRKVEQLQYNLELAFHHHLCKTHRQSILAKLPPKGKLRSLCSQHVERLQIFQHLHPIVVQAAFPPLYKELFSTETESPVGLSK

SMILES | fold change
O=C(Nc1ccc(C(O)(C(F)(F)F)C(F)(F)F)cc1)c1ccc(F)cc1F | 1.23 (inactive)
O=S(=O)(Nc1ccc(C(O)(C(F)(F)F)C(F)(F)F)cc1)c1cccs1 | 0.91 (inactive)
O=C(Nc1ccc(C(O)(C(F)(F)F)C(F)(F)F)cc1)c1c(F)cccc1F | 1.06 (inactive)
O=C(Nc1ccc(C(O)(C(F)(F)F)C(F)(F)F)cc1)c1ccccc1C(F)(F)F | 0.897 (inactive)

Results, then the compound that gave them:

fold change | SMILES
0.873 (inactive) | O=C(Nc1ccc(C(O)(C(F)(F)F)C(F)(F)F)cc1)c1ccc(Cl)cc1
0.974 (inactive) | O=C(Nc1ccc(C(O)(C(F)(F)F)C(F)(F)F)cc1)c1ccc(F)cc1Cl
